Consider eight compounds from PubChem BioAssay AID623971 (Broad Institute, 2012).

Values joined by “and” are separate entries in the source; they are usually repeats but may differ in a detail not shown here. Equal values may be shown once. Active and inactive are the calls of the source.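 The calls were made as follows: active = compounds lowering yeast growth whose fitted half-maximal concentration is at most twice the top tested dose; inconclusive = flat curve with moderate growth inhibition, or a poor curve fit; inactive = the rest.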

For assay [1], the system named is S. cerevisiae growth in glucose, OD600, 48 h. Briefly: yeast growth reduction with glucose carbon source – OD600, powder samples, set 3, dose response (AID 623971). In short, it runs like this: (§1)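 Material: S. cerevisiae yeast; buffer or medium: CSM growth medium supplemented with glucose; doses: test compounds transferred into wells by pin tool; incubation: 48 h at 30 °C without shaking; measured by: OD600 absorbance; controls: amphotericin B 10 µM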

Test in assay [2]: as above
As to conditions: S. cerevisiae growth in glucose, OD600, 48 h; at 3 µM (top of the series). The procedure, abridged:
as §1

The AC50 is the concentration at which the activity in the assay is half-maximal. As to `CC1/C=C/C=C\C=C\C=C\C=C\C=C\C=C\C(O[C@H]2OC(C)C(O)C(N)C2O)CC2OC(O)(CC(O)CC(O)C(O)CCC(O)CC(O)CC(=O)OC(C)C(C)C1O)CC(O)C2C(=O)O` (stereo partly drawn), the AC50 in assay [1] is 384 nM.

As for `C/C=C/[C@@H]1[C@H]2C[C@@H](C)CC[C@@H]2C(C)=C[C@H]1C(=O)c1c(O)c(-c2ccc(O)cc2)c[nH]c1=O`, the activity change, negative = growth inhibition in assay [2] is -5.04% (inactive).

Turning to `CCOC(=O)N1C(=O)C2(CCCCC2)N(c2ccc(C)cc2)C1=S`, the activity change, negative = growth inhibition in assay [2] was -5.09% (inactive) and -19.8% (inactive).

With `CCOC(=O)N1C(=O)C2(CCCCC2)N(c2ccc(C#N)cc2)C1=S`, the activity change, negative = growth inhibition in assay [2] is -21.5% (inactive).

Consider `CCOC(=O)N1C(=O)C2(CCCCC2)N(c2ccc(Cl)cc2)C1=S`, for which the activity change, negative = growth inhibition in assay [2] is -15.5% (inactive).

As to `CCOC(=O)N1C(=O)C2(CCCCC2)N(c2ccccc2)C1=S`, the activity change, negative = growth inhibition in assay [2] was -11.6% (inactive).

Turning to `CCOC(=O)N1C(=O)C2(CCCCC2)N(c2cccc(C)c2)C1=S`, in assay [2], the activity change, negative = growth inhibition was -4.85% (inactive).

`CCOC(=O)N1C(=O)C2(CCCCC2)N(c2ccc(F)cc2)C1=S`: the activity change, negative = growth inhibition in assay [2] was -4.53% (inactive).
